Test results published in ChEMBL document CHEMBL1671676, “In vitro activity of nemonoxacin, a novel nonfluorinated quinolone, against 2,440 clinical isolates” (2009).
In brackets after ≈: the same amount, converted by molar mass.

What was measured:
Assay type in all cases: functional
Enterococcus faecium [1] = test: (§1) Antibacterial activity against Enterococcus faecium assessed as percent cumulative susceptible isolates at minimum inhibitory concentration of […] by CLSI broth microdilution method; design: scale not given: the % may be the effect or the level left
Enterococcus faecium [2] = test: Antibacterial activity against Enterococcus faecium assessed as percent cumulative susceptible isolates at minimum inhibitory concentration of 128 ug/ml by CLSI broth microdilution method; design: scale not given: the % may be the effect or the level left
Enterococcus faecalis [3] = test: Antibacterial activity against Enterococcus faecalis assessed as percent cumulative susceptible isolates at minimum inhibitory concentration of 0.03 ug/ml by CLSI broth microdilution method; design: scale not given: the % may be the effect or the level left
Staphylococcus aureus [4] = test: Antibacterial activity against Levofloxacin-susceptible Staphylococcus aureus assessed as percent cumulative susceptible isolates at minimum inhibitory concentration of <=0.008 ug/ml by CLSI broth microdilution method; design: scale not given: the % may be the effect or the level left
Escherichia coli [5] = test: Antibacterial activity against Escherichia coli assessed as percent cumulative susceptible isolates at minimum inhibitory concentration of 2 ug/ml by CLSI broth microdilution method; design: scale not given: the % may be the effect or the level left
Proteus mirabilis [6] = test: Antibacterial activity against Proteus mirabilis assessed as percent cumulative susceptible isolates at minimum inhibitory concentration of 64 ug/ml by CLSI broth microdilution method; design: scale not given: the % may be the effect or the level left
Staphylococcus aureus [7] = test: Antibacterial activity against non-levofloxacin susceptible Staphylococcus aureus assessed as percent cumulative susceptible isolates at minimum inhibitory concentration of 1 ug/ml by CLSI broth microdilution method; design: scale not given: the % may be the effect or the level left
Staphylococcus aureus [8] = test: Antibacterial activity against non-levofloxacin susceptible Staphylococcus aureus assessed as percent cumulative susceptible isolates at minimum inhibitory concentration of 0.5 ug/ml by CLSI broth microdilution method; design: scale not given: the % may be the effect or the level left
[9] = test system: Stenotrophomonas maltophilia; test: Antibacterial activity against Stenotrophomonas maltophilia assessed as percent cumulative susceptible isolates at minimum inhibitory concentration of 32 ug/ml by CLSI broth microdilution method; design: scale not given: the % may be the effect or the level left
Pseudomonas aeruginosa [10] = test: Antibacterial activity against Pseudomonas aeruginosa assessed as percent cumulative susceptible isolates at minimum inhibitory concentration of 64 ug/ml by CLSI broth microdilution method; design: scale not given: the % may be the effect or the level left
Staphylococcus aureus [11] = test: Antibacterial activity against methicillin-resistant Staphylococcus aureus assessed as percent cumulative susceptible isolates at minimum inhibitory concentration of 0.5 ug/ml by CLSI broth microdilution method; design: scale not given: the % may be the effect or the level left
Staphylococcus aureus [12] = test: Antibacterial activity against hospital-associated methicillin-resistant Staphylococcus aureus assessed as percent cumulative susceptible isolates at minimum inhibitory concentration of 0.5 ug/ml by CLSI broth microdilution method; design: scale not given: the % may be the effect or the level left
Proteus mirabilis [13] = test: Antibacterial activity against Proteus mirabilis assessed as percent cumulative susceptible isolates at minimum inhibitory concentration of >=[…] by CLSI broth microdilution method; design: scale not given: the % may be the effect or the level left
Enterococcus faecalis [14] = test: Antibacterial activity against Enterococcus faecalis by CLSI M7-A7 broth microdilution method
Staphylococcus aureus [15] = test: Antibacterial activity against community-associated methicillin-resistant Staphylococcus aureus assessed as percent cumulative susceptible isolates at minimum inhibitory concentration of 0.5 ug/ml by CLSI broth microdilution method; design: scale not given: the % may be the effect or the level left
[16] = test system: Staphylococcus epidermidis; test: Antibacterial activity against methicillin-susceptible Staphylococcus epidermidis assessed as percent cumulative susceptible isolates at minimum inhibitory concentration of 0.06 ug/ml by CLSI broth microdilution method; design: scale not given: the % may be the effect or the level left
Streptococcus pneumoniae [17] = test: Antibacterial activity against Streptococcus pneumoniae assessed as percent cumulative susceptible isolates at minimum inhibitory concentration of 0.03 ug/ml by CLSI broth microdilution method; design: scale not given: the % may be the effect or the level left
Escherichia coli [18] = test: Antibacterial activity against Escherichia coli assessed as percent cumulative susceptible isolates at minimum inhibitory concentration of 64 ug/ml by CLSI broth microdilution method; design: scale not given: the % may be the effect or the level left
Escherichia coli [19] = test: Antibacterial activity against Escherichia coli assessed as percent cumulative susceptible isolates at minimum inhibitory concentration of <=[…] by CLSI broth microdilution method; design: scale not given: the % may be the effect or the level left
Pseudomonas aeruginosa [20] = test: Antibacterial activity against Pseudomonas aeruginosa by CLSI M7-A7 broth microdilution method
Klebsiella pneumoniae = test: Antibacterial activity against Klebsiella pneumoniae assessed as percent cumulative susceptible isolates at minimum inhibitory concentration of 128 ug/ml by CLSI broth microdilution method; design: scale not given: the % may be the effect or the level left
Enterococcus faecalis [21] = test: Antibacterial activity against Enterococcus faecalis assessed as percent cumulative susceptible isolates at minimum inhibitory concentration of 0.06 ug/ml by CLSI broth microdilution method; design: scale not given: the % may be the effect or the level left
Staphylococcus aureus [22] = test: Antibacterial activity against community-associated methicillin-resistant Staphylococcus aureus by CLSI M7-A7 broth microdilution method
Procedure, shortened: (§2)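 Clinical isolates tested by CLSI broth microdilution using 96-well panels of doubling drug dilutions in cation-adjusted Mueller-Hinton broth with 5% lysed horse blood. MIC was read from these panels. Panel quality control used CLSI ATCC strains, including S. pneumoniae 49619, S. aureus 29213, E. faecalis 29212 and E. coli 25922. Cumulative percentages of isolates were tabulated at each MIC.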

Enterococcus faecium [23] = test: as §1; design: scale not given: the % may be the effect or the level left; remark: listed apart in the source
Proteus mirabilis [24] = test: Antibacterial activity against Proteus mirabilis assessed as percent cumulative susceptible isolates at minimum inhibitory concentration of 0.5 ug/ml by CLSI broth microdilution method; design: scale not given: the % may be the effect or the level left
Staphylococcus aureus [25] = test: Antibacterial activity against hospital-associated methicillin-resistant Staphylococcus aureus by CLSI M7-A7 broth microdilution method; procedure, shortened: as §2
Staphylococcus aureus [26] = test: Antibacterial activity against methicillin-resistant Staphylococcus aureus assessed as percent cumulative susceptible isolates at minimum inhibitory concentration of 4 ug/ml by CLSI broth microdilution method; design: scale not given: the % may be the effect or the level left
Klebsiella oxytoca = test: Antibacterial activity against Klebsiella oxytoca assessed as percent cumulative susceptible isolates at minimum inhibitory concentration of 0.5 ug/ml by CLSI broth microdilution method; design: scale not given: the % may be the effect or the level left; procedure, shortened: as §2
Escherichia coli [27] = test: Antibacterial activity against Escherichia coli assessed as percent cumulative susceptible isolates at minimum inhibitory concentration of 256 ug/ml by CLSI broth microdilution method; design: scale not given: the % may be the effect or the level left
Staphylococcus aureus [28] = test: Antibacterial activity against methicillin-susceptible Staphylococcus aureus by CLSI M7-A7 broth microdilution method
Procedure, shortened: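 Broth microdilution per CLSI guidelines on clinical isolates, using panels of doubling drug dilutions in cation-adjusted Mueller-Hinton broth with 5% lysed horse blood. MIC read per CLSI, and cumulative percentage of isolates inhibited at each concentration tabulated.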

[29] = test system: Stenotrophomonas maltophilia; test: Antibacterial activity against Stenotrophomonas maltophilia assessed as percent cumulative susceptible isolates at minimum inhibitory concentration of 64 ug/ml by CLSI broth microdilution method; design: scale not given: the % may be the effect or the level left
Enterococcus faecium [30] = test: Antibacterial activity against Enterococcus faecium assessed as percent cumulative susceptible isolates at minimum inhibitory concentration of 64 ug/ml by CLSI broth microdilution method; design: scale not given: the % may be the effect or the level left
Streptococcus pneumoniae [31] = test: Antibacterial activity against Streptococcus pneumoniae assessed as percent cumulative susceptible isolates at minimum inhibitory concentration of 1 ug/ml by CLSI broth microdilution method; design: scale not given: the % may be the effect or the level left
Staphylococcus aureus [32] = test: Antibacterial activity against community-associated methicillin-resistant Staphylococcus aureus assessed as percent cumulative susceptible isolates at minimum inhibitory concentration of 1 ug/ml by CLSI broth microdilution method; design: scale not given: the % may be the effect or the level left
[33] = test system: Stenotrophomonas maltophilia; test: Antibacterial activity against Stenotrophomonas maltophilia assessed as percent cumulative susceptible isolates at minimum inhibitory concentration of 8 ug/ml by CLSI broth microdilution method; design: scale not given: the % may be the effect or the level left
Proteus mirabilis [34] = test: Antibacterial activity against Proteus mirabilis assessed as percent cumulative susceptible isolates at minimum inhibitory concentration of 0.06 ug/ml by CLSI broth microdilution method; design: scale not given: the % may be the effect or the level left
Escherichia coli [35] = test: Antibacterial activity against Escherichia coli assessed as percent cumulative susceptible isolates at minimum inhibitory concentration of 8 ug/ml by CLSI broth microdilution method; design: scale not given: the % may be the effect or the level left

For `COc1c(N2C[C@@H](C)C[C@H](N)C2)ccc2c(=O)c(C(=O)O)cn(C3CC3)c12` [NEMONOXACIN], the Activity (Enterococcus faecium [1]) was 28.9%, the Activity (Enterococcus faecium [2]) was 100% and the Activity (Enterococcus faecalis [3]) was 2.5%. The Activity (Staphylococcus aureus [4]) was 5.9%, the Activity (Escherichia coli [5]) was 75.5% and the Activity (Proteus mirabilis [6]) was 97%. The Activity (Staphylococcus aureus [7]) was 30.6%, the Activity (Staphylococcus aureus [8]) was 19% and the Activity [9] was 92.3%. It also gave an Activity (Pseudomonas aeruginosa [10]) of 95.6%, an Activity (Staphylococcus aureus [11]) of 24.4% and an Activity (Staphylococcus aureus [12]) of 5.1%. It also gave an Activity (Proteus mirabilis [13]) of 100%, an MIC90 (Enterococcus faecalis [14]) of 1 µg/mL (≈ 2.69 µM) and an Activity (Staphylococcus aureus [15]) of 92%. The Activity [16] was 58.1%, the Activity (Streptococcus pneumoniae [17]) was 99.1% and the Activity (Escherichia coli [18]) was 98.2%. For the same molecule, the Activity (Escherichia coli [19]) was 0.2%, the MIC90 (Pseudomonas aeruginosa [20]) was at least 8 µg/mL and the Activity (Klebsiella pneumoniae) was 100%. For the same molecule, the Activity (Enterococcus faecalis [21]) was 18.5%, the MIC50 (Staphylococcus aureus [22]) was 0.25 µg/mL (≈ 0.673 µM) and the MIC90 (Staphylococcus aureus [22]) was 0.5 µg/mL (≈ 1.35 µM). For the same molecule, the Activity (Enterococcus faecium [23]) was 15.8%, the Activity (Proteus mirabilis [24]) was 54.5% and the MIC (Staphylococcus aureus [25]) was at least 4 µg/mL. It also gave an Activity (Staphylococcus aureus [26]) of 65.4%, an Activity (Klebsiella oxytoca) of 96.9% and an Activity (Escherichia coli [27]) of 99.7%. It also gave an MIC90 (Staphylococcus aureus [28]) of 0.12 µg/mL (≈ 0.323 µM), an Activity [29] of 100% and an Activity (Enterococcus faecium [30]) of 84.2%.
`C[C@H]1COc2c(N3CCN(C)CC3)c(F)cc3c(=O)c(C(=O)O)cn1c23.C[C@H]1COc2c(N3CCN(C)CC3)c(F)cc3c(=O)c(C(=O)O)cn1c23.O` [LEVOFLOXACIN] was tested, and the Activity (Streptococcus pneumoniae [31]) was 96.3%, the Activity (Staphylococcus aureus [32]) was 32% and the Activity [33] was 92.3%. The Activity (Proteus mirabilis [34]) was 33.3% and the Activity (Escherichia coli [35]) was 78.5%.
